Measured values: ChEMBL document CHEMBL3244421, “Antiarrhythmic activity of some N-alkylbispidinebenzamides” (J Med Chem, 1979)

Assays:
Mus musculus [1] = assay: Antiarrhythmic activity in ip dosed CF1 mouse assessed as protection against chloroform-induced ventricular fibrillation; type: functional; settings: CF1, Heart
Procedure, shortened: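 Adult female CF1 mice; protection against ventricular fibrillation provoked by chloroform exposure, used as the first screen of antiarrhythmic activity.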

[2] = Acute toxicity in ip dosed CF1 mouse; type: organism-based; settings: in vivo
Mus musculus [3] = assay: Ratio of LD50 for CF1 mouse to ED50 for antiarrhythmic activity in CF1 mouse; design: species or system Heart
[4] = Antiarrhythmic activity in New Zealand rabbit left atrium assessed as reduction in maximum following frequency (MFF); type: functional, Oryctolagus cuniculus, Cardiac atrium
Procedure, shortened: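 Left atria from male New Zealand white rabbits, mounted in Krebs-Henseleit buffer at 35 °C and aerated with 95% O2-5% CO2. Driven by 10-ms square-wave pulses at five times threshold voltage. Control maximum following frequency (MFF) was determined first, then MFF reduction at 1, 3, 13, 33 and 133 μM. ED25 (concentration reducing MFF to 75% of control) was estimated from dose-response curves.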

[5] = Toxicity in New Zealand rabbit assessed as reduction in force of left atrial contraction; type: tissue-based, Oryctolagus cuniculus, Cardiac atrium
[6] = Ratio of ED25 for reduction in force of left atrial contraction in New Zealand rabbit to ED25 for reduction in maximum following frequency in New Zealand rabbit left atrium; design: species or system Oryctolagus cuniculus, Cardiac atrium

SMILES | ED50 (Mus musculus [1]) [µmol/kg] | LD50 [2] [µmol/kg] | Ratio LD50/ED50 (Mus musculus [3]) | ED25 [4] [µM] | ED25 [5] [µM] | Ratio [6]
CN1CC2CC(C1)CN(C(=O)c1ccccc1)C2.O=C(O)/C=C/C(=O)O | 85 | 621 | 7.29 | 400 | > 400 | 
CN1CC2CC(C1)CN(C(=O)c1ccc(Cl)c(Cl)c1)C2.O=C(O)/C=C/C(=O)O | 470 | 492 | 1.05 |  |  | 
CN1CC2CC(C1)CN(C(=O)c1ccc(Cl)cc1)C2.O=C(O)/C=C/C(=O)O | 49 | 535 | 10.89 | 110 | 400 | 3.64
CC(C)N(CCC(C(N)=O)(c1ccccc1)c1ccccn1)C(C)C (stereo not given) [DISOPYRAMIDE] | 90 | 517 | 5.77 | 18 | 56 | 3.11
CCCCN1CC2CC(C1)CN(C(=O)c1ccc(Cl)cc1)C2.O=C(O)/C=C/C(=O)O | 134 | 463 | 3.45 |  |  | 
CCCCN1CC2CC(C1)CN(C(=O)c1ccc(Cl)c(Cl)c1)C2.O=C(O)/C=C/C(=O)O | 223 | 605 | 2.71 |  |  | 
COc1ccc(C(=O)N2CC3CC(CN(C)C3)C2)cc1.O=C(O)/C=C/C(=O)O | 78 | 463 | 5.93 | 500 | > 400 | 
CCCCN1CC2CC(C1)CN(C(=O)c1ccccc1)C2.Cl | 242 | 500 | 2.07 |  |  | 
CCCCN1CC2CC(C1)CN(C(=O)c1ccc(OC)cc1)C2.O=C(O)/C=C/C(=O)O | 106 | 488 | 4.6 |  |  | 
COc1cc(C(=O)N2CC3CC(CN(C)C3)C2)cc(OC)c1OC.O=C(O)/C=C/C(=O)O | 137 | 535 | 3.91 |  |  | 
